Experimental data: ChEMBL document CHEMBL1152965, “Synthesis and in vitro antiplasmodial evaluation of 4-anilino-2-trichloromethylquinazolines” (Bioorg Med Chem, 2009)

Assays:
[1] = Selectivity index, ratio of IC50 for human K562 cells to IC50 for chloroquine, pyrimethamine and proguanil-resistant Plasmodium falciparum W2; format: toxicity, cell-based; settings: K562 cells (cytotoxicity) versus Plasmodium falciparum W2, read-out: Ratio IC50
In short: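 SI = K562 IC50 / W2 IC50. Live cells counted by flow cytometry after propidium iodide stain. IC50 by non-linear regression, mean of three independent experiments.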

[2] = test system: Plasmodium falciparum; assay: Antimalarial activity as reduced parasitaemia after 48 hrs against chloroquine, pyrimethamine and proguanil-resistant Plasmodium falciparum W2 infected in type A+ human erythrocytes by flow cytometry; format: functional, organism-based; settings: W2, 48 h
[3] = Selectivity index, ratio IC50 for human HepG2 cells to IC50 for chloroquine, pyrimethamine and proguanil-resistant Plasmodium falciparum W2; format: functional
In short: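 SI = HepG2 IC50 / W2 IC50. MTT 2 h, formazan dissolved in DMSO, absorbance 570 nm (ref 630 nm). Viability as % of untreated control, IC50 from dose-response curve.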

[4] = test system: K562; assay: Cytotoxicity against human K562 cells after 72 hrs by flow cytometry; format: cell-based; settings: K562, 72 h
In short: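 Chemosensitive K562 subline, late log phase, in phenol-red-free RPMI with 10% serum. Compound range added in duplicate (DMSO <0.5%). After 72 h at 37 °C, 6% CO₂, cells stained with propidium iodide and live cells in a 100 µL sample counted by flow cytometry. IC50 from non-linear regression of dose-response curves, mean of three independent experiments.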

[5] = test system: HepG2; assay: Cytotoxicity against human HepG2 cells after 72 hrs by MTT assay; format: cell-based; settings: HepG2, 72 h
In short: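 HepG2 cells plated in RPMI with 10% FBS and grown 24 h, then exposed to a range of compound concentrations for 72 h at 37 °C, 6% CO₂. MTT (5 mg/mL stock) added for 2 h, formazan dissolved in DMSO and read at 570 nm against 630 nm. Viability expressed as percent of untreated control. CC50 taken from the dose-response curve.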

[6] = test system: Leishmania donovani; assay: Antileishmanial activity against Leishmania donovani HOM/IN/01/2001 promastigotes after 72 hrs by flow cytometry; format: functional, organism-based; settings: HOM/IN/01/2001, 72 h
In short: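 GFP-transfected promastigotes, log phase, in M199 with 10% FCS and 500 µg/mL G418, seeded at 10⁵ parasites/mL. Compounds in DMSO (final <0.5% v/v) added in duplicate over a concentration range. Incubated 72 h at 27 °C.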

[7] = test system: Toxoplasma gondii; assay: Antitoxoplasmic activity against Toxoplasma gondii tachyzoites infected in HFF assessed as beta-galactosidase activity after 96 hrs by colorimetric microtiter assay; format: functional, organism-based
In short: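 Tachyzoites of the PRU-β-Gal strain. 10⁴ HFF cells per well grown to confluence in phenol-red-free RPMI with 10% FCS. Monolayers infected with 2.10³ parasites per well for 3 h, then compounds in DMSO (final <0.5%) added in triplicate. Incubated 96 h at 37 °C, 6% CO₂. CPRG added at 500 µM final for a further 24 h. Read at 570/630 nm, blanked on uninfected wells. IC50 from three independent experiments.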

Row | IC50 [6] | SMILES | selectivity ratio [1] | IC50 [2] | Ratio IC50 [3] | IC50 [4] | IC50 [5] | IC50 [7]
1 | – | COc1cccc(Nc2nc(C(Cl)(Cl)Cl)nc3ccccc23)c1 | 2.3 | 4 µM | 0.1 | 9 µM | 0.5 µM | –
2 | – | Clc1cccc(Nc2nc(C(Cl)(Cl)Cl)nc3ccccc23)c1Cl | > 4.3 | 14 µM | 7.1 | > 60 µM | > 100 µM | –
3 | – | Clc1ccccc1Nc1nc(C(Cl)(Cl)Cl)nc2ccccc12 | > 10.9 | 4.6 µM | 5.5 | > 50 µM | 25 µM | –
4 | – | Clc1ccc(Cl)c(Nc2nc(C(Cl)(Cl)Cl)nc3ccccc23)c1 | > 4.7 | 1.7 µM | 17.6 | > 8 µM | 30 µM | –
5 | – | FC(F)(F)c1ccccc1Nc1nc(C(Cl)(Cl)Cl)nc2ccccc12 | 4.1 | 7.4 µM | 1.4 | 30 µM | 10 µM | –
6 | – | Clc1ccc(Nc2nc(C(Cl)(Cl)Cl)nc3ccccc23)cc1Cl | 1.8 | 5 µM | 1.6 | 9 µM | 8 µM | –
7 | – | COc1ccccc1Nc1nc(C(Cl)(Cl)Cl)nc2ccccc12 | 10 | 6 µM | 10 | 60 µM | 60 µM | –
8 | – | CN1CCN(c2nc(C(Cl)(Cl)Cl)nc3ccccc23)CC1 | 11.6 | 5.6 µM | 13.4 | 65 µM | 75 µM | –
9 | – | ClC(Cl)(Cl)c1nc(Nc2ccccc2)c2ccccc2n1 | > 4.5 | 11 µM | >4.5 | > 50 µM | > 50 µM | –
10 | – | ClC(Cl)(Cl)c1nc(NCc2ccccc2)c2ccccc2n1 | > 7.2 | 6.9 µM | 1.9 | > 50 µM | 13 µM | –
11 | – | ClC(Cl)(Cl)c1nc(Nc2ccccc2Br)c2ccccc2n1 | > 10 | 3 µM | >16.7 | > 30 µM | > 50 µM | –
12 | – | Cc1ccccc1Nc1nc(C(Cl)(Cl)Cl)nc2ccccc12 | 1.6 | 7 µM | 3.4 | 11 µM | 24 µM | –
13 | – | Fc1ccc(Nc2nc(C(Cl)(Cl)Cl)nc3ccccc23)cc1 | > 23.1 | 5.4 µM | >9.3 | > 125 µM | > 50 µM | –
14 | – | O=[N+]([O-])c1cccc(Nc2nc(C(Cl)(Cl)Cl)nc3ccccc23)c1 | 1.7 | 3 µM | 3.3 | 5 µM | 10 µM | –
15 | – | COc1ccc(Nc2nc(C(Cl)(Cl)Cl)nc3ccccc23)cc1 | 1.3 | 6 µM | 1.2 | 8 µM | 7 µM | –
16 | – | Clc1cc(Cl)cc(Nc2nc(C(Cl)(Cl)Cl)nc3ccccc23)c1 | 2.2 | 4 µM | 2.5 | 9 µM | 10 µM | –
17 | – | ClC(Cl)(Cl)c1nc(N2CCCC2)c2ccccc2n1 | > 3 | 41.5 µM | >6 | > 125 µM | > 250 µM | –
18 | – | Cc1nc(Nc2cccc(Cl)c2)c2ccccc2n1 | 0.5 | 55 µM | 0.7 | 27 µM | 40 µM | –
19 | – | Fc1cccc(Nc2nc(C(Cl)(Cl)Cl)nc3ccccc23)c1 | 3.8 | 4 µM | 1 | 15 µM | 16 µM | –
20 | – | CCCCNc1nc(C(Cl)(Cl)Cl)nc2ccccc12 | > 3.5 | 14.3 µM | 1.1 | > 50 µM | 16 µM | –

Row | IC50 [6] | SMILES | selectivity ratio [1] | IC50 [2] | Ratio IC50 [3] | IC50 [4] | IC50 [5] | IC50 [7]
21 | – | Clc1ccc(Nc2nc(C(Cl)(Cl)Cl)nc3ccccc23)cc1 | 4.7 | 3 µM | 3 | 14 µM | 9 µM | –
22 | – | ClC(Cl)(Cl)c1nc(Nc2ccc(Br)cc2)c2ccccc2n1 | 10 | 1.5 µM | 5.7 | 15 µM | 10 µM | –
23 | – | Cc1cccc(Nc2nc(C(Cl)(Cl)Cl)nc3ccccc23)c1 | 3.9 | 2.3 µM | 5.2 | 9 µM | 12 µM | –
24 | – | ClC(Cl)(Cl)c1nc(N2CCOCC2)c2ccccc2n1 | > 8.4 | 14.9 µM | >2 | > 125 µM | 63 µM | –
25 | – | O=[N+]([O-])c1ccc(Nc2nc(C(Cl)(Cl)Cl)nc3ccccc23)cc1 | 1.8 | 2.8 µM | 2.1 | 5 µM | 6 µM | –
26 | – | Clc1cccc(Cl)c1Nc1nc(C(Cl)(Cl)Cl)nc2ccccc12 | 0.5 | 21.9 µM | 1.1 | 10 µM | 23 µM | –
27 | – | Fc1ccccc1Nc1nc(C(Cl)(Cl)Cl)nc2ccccc12 | 3.3 | 9 µM | 1.1 | 30 µM | 10 µM | –
28 | – | ClC(Cl)(Cl)c1nc(NC2CCCCCC2)c2ccccc2n1 | > 9.8 | 5.1 µM | 3.7 | > 50 µM | 19 µM | –
29 | – | ClC(Cl)(Cl)c1nc(Nc2cccc3ccccc23)c2ccccc2n1 | 0.8 | 6 µM | 2.5 | 5 µM | 15 µM | –
30 | – | FC(F)(F)Oc1ccc(Nc2nc(C(Cl)(Cl)Cl)nc3ccccc23)cc1 | 2.1 | 2.9 µM | 2.1 | 6 µM | 6 µM | –
31 | – | O=[N+]([O-])c1ccccc1Nc1nc(C(Cl)(Cl)Cl)nc2ccccc12 | > 20 | 3 µM | >33.3 | > 60 µM | > 100 µM | –
32 | – | FC(F)(F)c1cc(Nc2nc(C(Cl)(Cl)Cl)nc3ccccc23)cc(C(F)(F)F)c1 | 3.3 | 3 µM | 1 | 10 µM | 3 µM | –
33 | – | Cc1nc(Nc2cccc(C(F)(F)F)c2)c2ccccc2n1 | 0.2 | 42.5 µM | 0.5 | 10 µM | 20 µM | –
34 | – | Cc1ccc(Nc2nc(C(Cl)(Cl)Cl)nc3ccccc23)cc1 | 2.5 | 2.4 µM | 3.3 | 6 µM | 8 µM | –
35 | – | FC(F)(F)c1ccc(Nc2nc(C(Cl)(Cl)Cl)nc3ccccc23)cc1 | 2.5 | 1.6 µM | 3.8 | 4 µM | 6 µM | –
36 | 0.08 µM | C[C@@H]1[C@H](O)[C@@H](C)/C=C/C=C/C=C/C=C/C=C/C=C/C=C/[C@H](O[C@@H]2O[C@H](C)[C@@H](O)[C@H](N)[C@@H]2O)C[C@@H]2O[C@](O)(C[C@@H](O)C[C@@H](O)[C@H](O)CC[C@@H](O)C[C@@H](O)CC(=O)O[C@H]1C)C[C@H](O)[C@H]2C(=O)O [AMPHOTERICIN B] | – | – | – | 17 µM | 10 µM | –
37 | – | CCN(CC)CCCC(C)Nc1ccnc2cc(Cl)ccc12 (centres undefined) [CHLOROQUINE] | – | – | – | 32 µM | – | –
38 | – | COc1cccc2c1C(=O)c1c(O)c3c(c(O)c1C2=O)C[C@@](O)(C(=O)CO)C[C@@H]3O[C@H]1C[C@H](N)[C@H](O)[C@H](C)O1 [DOXORUBICIN] | – | – | – | 0.06 µM | 0.2 µM | –
39 | – | C[C@H]1c2cccc(O)c2C(=O)C2=C(O)[C@]3(O)C(=O)C(C(N)=O)=C(O)[C@@H](N(C)C)[C@@H]3[C@@H](O)[C@@H]21.O [DOXYCYCLINE] | 2.3 | 6.5 µM | 3.1 | 15 µM | 20 µM | –
40 | – | CCc1nc(N)nc(N)c1-c1ccc(Cl)cc1 [PYRIMETHAMINE] | – | – | – | 5 µM | 30 µM | 2 µM
